Results reported in ChEMBL document CHEMBL1154198, “Chemical genetics of Plasmodium falciparum” (Nature, 2010).

What was measured:
Plasmodium falciparum [1] = experiment: ST_JUDE: Cytotoxicity against Plasmodium falciparum SB-A6; type: functional, organism-based
Plasmodium falciparum [2] = experiment: ST_JUDE: Cytotoxicity against Plasmodium falciparum D10 transfected with yeast DHOD; type: functional, organism-based
Plasmodium falciparum [3] = experiment: ST_JUDE: Plasmodium falciparum 3D7 EC50 (uM) as measured by SYBR green dye; type: functional, organism-based
[4] = ST_JUDE: Cytotoxicity using luciferase to measure ATP as an indicator of the viability of human foreskin fibroblast cells (BJ); type: toxicity, cell-based
Plasmodium falciparum [5] = experiment: ST_JUDE: Cytotoxicity against Plasmodium falciparum 3D7; type: functional, organism-based
Outline: (§1)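 Asexual P. falciparum grown in human erythrocytes, exposed to compounds for 72 h, and growth read as the DNA quantity in treated versus control cultures. Dose-response run at 12 concentrations from 10 μM to 5 nM.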

Plasmodium falciparum [6] = experiment: ST_JUDE: Cytotoxicity against Plasmodium falciparum W2; type: functional, organism-based
Toxoplasma gondii = experiment: ST_JUDE: Growth inhibition of to Toxoplasma gondii, in human U-2OS cells, as measured by luciferase.; type: functional, organism-based; settings: RH, U2OS
Outline: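 T. gondii parasites engineered to express luciferase; drug sensitivity read by luminescence.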

Plasmodium falciparum [7] = experiment: ST_JUDE: Plasmodium falciparum K1 EC50 (uM) as measured by SYBR green dye; type: functional, organism-based
Plasmodium falciparum [8] = experiment: ST_JUDE: Cytotoxicity against Plasmodium falciparum K1; type: functional, organism-based; outline: as §1
Plasmodium falciparum [9] = experiment: ST_JUDE: Cytotoxicity against Plasmodium falciparum V1/S; type: functional, organism-based
[10] = ST_JUDE: Cytotoxicity using luciferase to measure ATP as an indicator of the viability of human Burkitt''s lymphoma lymphoblast cells (Raji); type: toxicity, cell-based
[11] = ST_JUDE: Cytotoxicity using luciferase to measure ATP as an indicator of the viability of human epithelial hepatocellular carcinoma cells (HepG2); type: toxicity, cell-based
Leishmania major = experiment: ST_JUDE: Cytotoxicity using Alamar Blue to measure viability of Leishmania major; type: functional, organism-based
Outline: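 L. major promastigotes; drug susceptibility read with Alamar Blue.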

Trypanosoma brucei = experiment: ST_JUDE: Cytotoxicity using luciferase to measure ATP as an indicator of the viability of Trypanosoma brucei; type: functional, organism-based
[12] = ST_JUDE: Cytotoxicity using luciferase to measure ATP as an indicator of the viability of human epithelial embryonic kidney cells (HEK293); type: toxicity, cell-based
Plasmodium falciparum [13] = experiment: ST_JUDE: Cytotoxicity against Plasmodium falciparum Dd2; type: functional, organism-based

SMILES | EC50 (Plasmodium falciparum [3]) [nM] | EC50 (Plasmodium falciparum [7]) [nM] | EC50 (Plasmodium falciparum [1]) [nM] | EC50 (Plasmodium falciparum [2]) [nM] | EC50 [4] [µM] | EC50 (Plasmodium falciparum [5]) [nM] | EC50 (Plasmodium falciparum [6]) [nM] | EC50 (Toxoplasma gondii) [µM] | EC50 (Plasmodium falciparum [8]) [nM] | EC50 (Plasmodium falciparum [9]) [nM] | EC50 [10] [µM] | EC50 [11] [µM] | EC50 (Leishmania major) [µM] | EC50 (Trypanosoma brucei) [µM] | EC50 [12] [µM] | EC50 (Plasmodium falciparum [13]) [nM]
COc1ccc(NC(=O)C2c3ccccc3C(=O)N(C3CCCC3)C2c2cccs2)cc1 (centres undefined) | 979 | 1220 | 1970 | 1410 | > 40.7 | 1230 | > 10500 | > 22.3 | 1170 | 1020 | > 40.7 | > 40.7 | > 17.4 | 6.53 | > 40.7 | 1110
CN(C)c1cc[n+](CC(=O)c2ccc(Br)cc2)cc1 | 1090 | 1500 | > 7920 | 4300 | > 30.8 | 1610 | > 7920 | > 16.9 | 2610 | > 7920 | > 30.8 | > 30.8 | > 13.2 | > 29.6 | > 30.8 | 1030
CCOC(=O)c1cnc2c(OC)cccc2c1Nc1ccc(OC)c(OC)c1 | 858 | 804 | > 11600 | > 11600 | > 45.1 | 476 | 2700 | > 24.7 | 651 | 865 | > 45.1 | > 45.1 | > 19.3 | > 43.2 | > 45.1 | 676
COc1ccccc1/N=C1\C=C(NS(=O)(=O)c2ccc(C(C)C)cc2)c2ccccc2C1=O | 598 | 132 | 190 | 343 | > 34.5 | 450 | > 8870 | > 18.9 | 290 | 280 | > 34.5 | > 34.5 | > 14.8 | 1.79 | > 34.5 | 627
CC(C)c1ccc(S(=O)(=O)NC2=C/C(=N\c3ccc(O)cc3)C(=O)c3ccccc32)cc1 | 346 | 125 | 290 | 288 | 3.58 | 547 | 823 | > 19 | 425 | 836 | 3.02 | 2.22 | > 14.9 | 0.75 | 5.47 | 946
COc1cc(C2CC(=O)NC3=C2C(=O)CC(c2ccccc2Cl)C3)cc(Br)c1O (centres undefined) | 1280 | 945 | 2450 | 1930 | > 54.2 | 1860 | 1060 | > 29.7 | 1910 | 2730 | > 54.2 | > 54.2 | > 23.2 | 16.4 | > 54.2 | 1910
CCCCCCn1c(=N)n(CC(O)COc2ccccc2C)c2ccccc21 (centres undefined) | 1260 | 715 | 4670 | 6570 | 16.8 | 2200 | 1290 | 13.9 | 1430 | 2090 | 12.6 | 6.98 | > 23.4 | 3.73 | 20.3 | 1110
C=CC[n+]1c(C=C2C=CN(CC)C=C2)sc2ccccc21 | 425 | 305 | 1310 | 1290 | > 28.2 | 1000 | > 7250 | > 15.5 | > 7250 | 1270 | 1.24 | > 28.2 | 0.0208 | 1.51 | > 28.2 | 696
CN(C(=O)c1cc2c(s1)-c1ccccc1S(=O)(=O)C2)c1cccc(C(F)(F)F)c1 | 744 | 1250 | 414 | 431 | > 40.8 | 350 | 116 | > 22.4 | 356 | 684 | > 40.8 | > 40.8 | > 17.5 | 18.1 | > 40.8 | 335
OC(CNC1CCCC1)Cn1c2ccc(Cl)cc2c2cc(Cl)ccc21 (centres undefined) | 990 | 146 | 635 | 652 | > 24.3 | 576 | 572 | > 13.3 | 258 | 690 | 10.9 | 8.67 | > 10.4 | 2.02 | 20.5 | 253
COC(=O)C1=CNC=C(C(=O)OC)C1c1ccc(Cl)c(Cl)c1 | 843 | 1670 | > 11800 | > 11800 | > 45.8 | 772 | 900 | > 25.1 | 1360 | 1780 | > 45.8 | > 45.8 | > 19.6 | 17.1 | > 45.8 | 780

Compounds with a lower EC50 (Plasmodium falciparum [3]), results first:

EC50 (Plasmodium falciparum [3]) [nM] | EC50 (Plasmodium falciparum [7]) [nM] | SMILES | EC50 (Plasmodium falciparum [1]) [nM] | EC50 (Plasmodium falciparum [2]) [nM] | EC50 [4] [µM] | EC50 (Plasmodium falciparum [5]) [nM] | EC50 (Plasmodium falciparum [6]) [nM] | EC50 (Toxoplasma gondii) [µM] | EC50 (Plasmodium falciparum [8]) [nM] | EC50 (Plasmodium falciparum [9]) [nM] | EC50 [10] [µM] | EC50 [11] [µM] | EC50 (Leishmania major) [µM] | EC50 (Trypanosoma brucei) [µM] | EC50 [12] [µM] | EC50 (Plasmodium falciparum [13]) [nM]
28.6 | 26.1 | CCN(CC)Cc1cc(Nc2ccnc3cc(Cl)ccc23)ccc1O | 32.5 | 49.9 | > 40.2 | 44.3 | 12 | > 22.1 | 42.6 | 45 | > 40.2 | > 40.2 | > 17.2 | > 38.6 | > 40.2 | 74.4
58.4 | 80.9 | CC(C)CN1C(=O)c2ccccc2C(C(=O)Nc2cccc(C#N)c2)C1c1cccs1 (centres undefined) | 351 | 366 | > 46.8 | 271 | 196 | > 25.7 | 232 | 296 | > 46.8 | > 46.8 | > 20.1 | 3.18 | > 46.8 | 161
33.3 | 989 | Cc1ccc(N2C(N)=NC(N)=NC2(C)C)cc1 | 15.1 | 785 | > 34.9 | 21.4 | 729 | 5.71 | 676 | > 8970 | > 34.9 | > 34.9 | > 15 | > 33.5 | > 34.9 | 2030
89.7 | 173 | CC(C)CN1C(=O)c2ccccc2C(C(=O)Nc2ccc(F)c(Cl)c2)C1c1cccs1 (centres undefined) | 1390 | 1310 | > 42.3 | 378 | 152 | > 23.2 | 421 | 1680 | > 42.3 | 38.1 | > 18.1 | 2.62 | > 42.3 | 421
334 | 181 | C=CCn1c(=N)n(CC(O)c2ccc(Cl)c(Cl)c2)c2ccccc21 (centres undefined) | 2530 | 2630 | > 44.7 | 1080 | 512 | > 24.5 | 602 | 788 | 26.4 | 16.4 | > 19.1 | 8.34 | 39.2 | 434
5.5 | 7.5 | CCOc1ccc(N(C(C)=O)C2=C(N(C)C)C(=O)c3ccccc3C2=O)cc1 | 1 | 1 | 11.2 | 2.7 | 8.5 | 10.6 | 3.5 | 5.5 | 0.353 | 4.82 | > 12.9 | 1.24 | > 30.2 | 6.3
276 | 254 | CN1C(=O)/C(=C\c2ccccc2Cl)Sc2ccc(C(=O)NC3CCN(Cc4ccccc4)CC3)cc21 | 717 | 1090 | > 42.5 | 1740 | > 10900 | > 23.3 | 2910 | 3970 | > 42.5 | 17.9 | > 18.2 | 3.47 | > 42.5 | 1150
59 | 42.4 | CCCCN(CCCC)CC(O)COc1ccccc1C(=O)Nc1ccccc1 (centres undefined) | 144 | 163 | > 53.2 | 108 | 202 | > 29.2 | 39.3 | 54.5 | > 53.2 | > 53.2 | > 22.8 | 21.3 | > 53.2 | 69.2
